Results on 21 compounds are retold here after PubChem BioAssay AID624082 (The Scripps Research Institute Molecular Screening Center, 2012).

Assay [1] concerns K. pneumoniae BAA-2146 NDM-1, imipenem synergy, growth MIC. The assay is described as follows: imipenem potentiation against NDM-1 K. pneumoniae, late-stage follow-up, VIM-2 MBL inhibitor project, BAA-2146, NDM-1 transformed, nonselective, MIC fold reduction (AID 624082). The method, boiled down: (§1)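 Assay system – log-phase bacterial culture in a checkerboard broth microdilution · Buffer or medium – Mueller-Hinton broth, cation-adjusted (CAMHB) · Reagent – imipenem, two-fold titration series · Dosing – test compound two-fold serial titration, crossed with imipenem titration · Times – aerobic incubation of inoculated wells, at least 18 h, 37 °C · Read-out – MIC per CLSI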

Experiment in assay [2]: as above
The note with it: K. pneumoniae BAA-2146 NDM-1, imipenem synergy, growth MIC; measured here: max imipenem fold potentiation; stronger effect = higher value. The essentials: as §1

The structures appear in SMILES notation. Calls of active or inactive are those of the source.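 How the source made its calls: active means MIC showing a fourfold drop that lands at or below 10 µM; inactive means fourfold-lowered MIC still above 10 µM.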 A value given as a limit tells only on which side of the number the result lay.

Broadly, the MIC is the least concentration at which growth counts as inhibited. As for `O=C(CN1C(=O)/C(=C/c2c(Cl)ccc(Cl)c2Cl)SC1=S)NN1CCCCC1`, in assay [1], the MIC was > 50 µM (inactive). As for `CCN(CC)OC(=O)CN1C(=O)/C(=C/c2c(Cl)cccc2Cl)SC1=S`, the MIC in assay [1] was > 100 µM (inactive). Still for that read-out and setting: to `O=C(CN1C(=O)/C(=C/c2c(Cl)cccc2Cl)SC1=S)NN1CCN(Cc2ccccc2)CC1` belongs > 50 µM (inactive). Take `CN1CCN(NC(=O)CN2C(=O)/C(=C/c3c(Cl)ccc(Cl)c3Cl)SC2=S)CC1`: in assay [2], the fold potentiation worked out at 2. In assay [1], the MIC was > 50 µM (inactive). Turning to `O=C(CN1C(=O)/C(=C/c2c(Cl)ccc(Cl)c2Cl)SC1=S)NCc1ccccn1`, in assay [1], the MIC is > 50 µM (inactive).

Take `CN1CCN(C(=O)CN2C(=O)/C(=C/c3c(Cl)ccc(Cl)c3Cl)SC2=S)CC1`: in assay [1], the MIC is > 50 µM (inactive). Still for that read-out and setting: next, `O=C(O)CN1C(=O)/C(=C/c2c(Cl)cccc2Cl)SC1=S`: > 100 µM (inactive); `CC(C)(C)OC(=O)N1CCN(NC(=O)CN2C(=O)/C(=C/c3c(Cl)ccc(Cl)c3Cl)SC2=S)CC1`: > 50 µM (inactive). Turning to `CN1CCN(NC(=O)CN2C(=O)/C(=C/c3c(C(F)(F)F)ccc(Cl)c3Cl)SC2=S)CC1`, the fold potentiation in assay [2] stood at 2. Moreover, in assay [1], the MIC is > 50 µM (inactive).

On to `CC(C)(C)OC(=O)N1CCN(NC(=O)CN2C(=O)/C(=C/c3c(Cl)cccc3Cl)SC2=S)CC1`, for which the MIC in assay [1] was > 100 µM (inactive). `CN1CCN(NC(=O)CN2C(=O)/C(=C/c3c(Cl)cccc3Cl)SC2=S)CC1`: in assay [2], the fold potentiation amounted to 2. In assay [1], the MIC is > 100 µM (inactive).

For `O=C(CN1C(=O)/C(=C/c2c(Cl)cccc2Cl)SC1=S)NCc1ccccn1`, the MIC in assay [1] was > 100 µM (inactive). On the same count and under the same terms, to `CC(=O)N1CCN(NC(=O)CN2C(=O)/C(=C/c3c(Cl)cccc3Cl)SC2=S)CC1` belongs > 50 µM (inactive); to `O=C(CN1C(=O)/C(=C/c2c(Cl)cccc2Cl)SC1=S)NN1CCNCC1`, > 50 µM (inactive). As for `CN1CCN(NC(=O)CN2C(=O)/C(=C/c3c(F)cccc3Cl)SC2=S)CC1`, in assay [2], the fold potentiation came out at 2. In addition, the MIC in assay [1] was > 50 µM (inactive). The matching figures for `O=C(CN1C(=O)/C(=C/c2c(Cl)ccc(Cl)c2Cl)SC1=S)NN1CCNCC1`: 2 and > 50 µM (inactive). Take `O=C(CN1C(=O)/C(=C/c2c(Cl)cccc2Cl)SC1=S)NN1CCN(C(=O)c2ccccc2)CC1`: the MIC in assay [1] was > 50 µM (inactive). Still for that read-out and setting: to `O=C(O)CN1C(=O)/C(=C/c2c(F)cccc2C(F)(F)F)SC1=S` belongs > 50 µM (inactive); to `CC(C)N1CCN(NC(=O)CN2C(=O)/C(=C/c3c(Cl)cccc3Cl)SC2=S)CC1`, > 50 µM (inactive). Turning to `CN1CCN(NC(=O)CN2C(=O)/C(=C/c3c(F)cccc3C(F)(F)F)SC2=S)CC1`, the fold potentiation in assay [2] was found to be 2. Moreover, the MIC in assay [1] was > 50 µM (inactive). `CN1CCN(NC(=O)CN2C(=O)/C(=C/c3c(Cl)ccc(C(F)(F)F)c3Cl)SC2=S)CC1`: in assay [2], the fold potentiation amounted to 2. In addition, the MIC in assay [1] is > 50 µM (inactive).
